Results taken from ChEMBL document CHEMBL1124126, “Terminal bifunctional retinoids. Synthesis and evaluations related to cancer chemopreventive activity” (1988).

How the values were obtained:
Gallus gallus = organism: Gallus gallus; test: Relative percent binding to cellular retinoic acid binding protein (CRABP) in chick embryo skin.
How it was run: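 Competition of unlabeled retinoid with [3H]retinoic acid for binding to CRABP from chick embryo skin. Inhibition caused by a 100-fold molar excess of unlabeled retinoic acid defined as 100%.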

F9 = test: Ability to induce differentiation of mouse F9 embryonal carcinoma cells.; assay type: functional; settings: read-out: ED50 (the source's name)
How it was run: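 Mouse F9 embryonal carcinoma cells grown at 1 × 10^5 cells/mL for 4 days with or without retinoid at 10^-7 to 10^-11 M. Harvest fluid mixed with 0.13 μM plasminogen, 0.3 mM H-D-Val-Leu-Lys-p-NA, 0.1% Tween 80 and fibrinogen fragments in Tris·HCl pH 7.5. Incubated 4 h at 25 °C, p-nitroaniline read at 405 nm. Triplicate mean absorbances plotted semilog against molarity; ED50 taken at midpoint between maximal and minimal absorbance.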

| Compound | RA (Gallus gallus) | EC50 (F9) |
| --- | --- | --- |
| CCNC(=O)/C(C(=O)OCC)=C(C)/C=C/C=C(C)/C=C/C1=C(C)CCCC1(C)C | 0% | 6 nM |
| CCNC(=O)\C(C(=O)O)=C(C)/C=C/C=C(C)/C=C/C1=C(C)CCCC1(C)C | 55% | 0.6 nM |
| CCNC(=O)/C(C(=O)O)=C(C)/C=C/C=C(C)/C=C/C1=C(C)CCCC1(C)C | 55% | 0.5 nM |
| CC(/C=C/C=C(C)/C=C/C1=C(C)CCCC1(C)C)=C(C(=O)O)C(=O)O | 65% | 0.5 nM |
| CCOC(=O)C(C(=O)OCC)=C(C)/C=C/C=C(C)/C=C/C1=C(C)CCCC1(C)C | 0% | 4.5 nM |
| CC1=C(/C=C/C(C)=C/C=C/C(C)=C\C(=O)O)C(C)(C)CCC1 [ISOTRETINOIN] | 100% | 0.3 nM |
| CCOC(=O)/C(C(=O)O)=C(C)/C=C/C=C(C)/C=C/C1=C(C)CCCC1(C)C | 90% | 1 nM |
| CCNC(=O)\C(C(=O)OCC)=C(C)/C=C/C=C(C)/C=C/C1=C(C)CCCC1(C)C | 0% | 6 nM |
| CC1=C(/C=C/C(C)=C/C=C/C(C)=C/C(=O)O)C(C)(C)CCC1 [TRETINOIN] | 100% | 0.1 nM |
